Seven compounds from ChEMBL document CHEMBL4196023, “Cyclic peptide inhibitors of lysine-specific demethylase 1 with improved potency identified by alanine scanning mutagenesis” (Eur J Med Chem, 2018) can be followed below.

Experiment [1] has as its system Calu-6. Nature of the experiment: Inhibition of cell proliferation in human Calu6 cells at 100 uM after 72 hrs by MTS assay. It is filed as functional, cell-based. The procedure, abridged:
(§1)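 Calu-6 cells grown in EMEM with 10% FBS. Seeded at 2,000 cells/well and attached for one day, then treated 72 h at 37°C, 5% CO2. MTS added for 2 h and absorbance read at 490 nm minus 690 nm. % cell death calculated against untreated control. Mean of 3 determinations ± S.E.M.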
(Tetrazolium dyes change colour on reduction, which living cells bring about.)

The test system of experiment [2] is Calu-6. Nature of the experiment: Inhibition of cell proliferation in human Calu6 cells up to 1 uM after 72 hrs by MTS assay. It is filed as functional, cell-based. The procedure, abridged: as §1
The target of experiment [3] is LSD1/CoREST complex (Homo sapiens) (UniProt O60341+Q9UKL0). Nature of the experiment: Inhibition of recombinant human LSD1/CoREST at 500 nM preincubated for 5 mins followed by ART-(N,N-dimethyl-K)-QTARKSTGGKAPRKQLA substrate addition measured after 25 mins by fluorescence assay relative to control.
The test system of experiment [4] is K562. Nature of the experiment: Antiproliferative activity against human K562 cells assessed as cell death at 1 uM after 72 hrs by MTS assay relative to control. It is filed as functional.
Experiment [5] deals with K562. In words: Antiproliferative activity against human K562 cells assessed as cell death at 100 uM after 72 hrs by MTS assay relative to control. It is filed as functional.
Experiment [6] has as its system K562. Nature of the experiment: Antiproliferative activity against human K562 cells after 72 hrs by MTS assay. It is filed as functional, cell-based. To be noted: K562, 72 h.
The subject of experiment [7] is Calu-6. In words: Antiproliferative activity against human Calu6 cells after 72 hrs by MTS assay. It is filed as functional, cell-based. To be noted: Calu-6, 72 h.
The test system of the next experiment is MCF7. Nature of the experiment: Antiproliferative activity against human MCF7 cells after 72 hrs by MTS assay. It is filed as functional, cell-based. To be noted: MCF7, 72 h.
In experiment [8] the target is Lysine-specific histone demethylase 1A (Homo sapiens) (UniProt O60341). In words: Inhibition of LSD1 in human NCI-H526 cells assessed as increase in H3K4me2 marks at promoter of FEZ1 at 100 uM after 48 hrs by ChIP-qPCr method. It is filed as cell-based. The procedure, abridged: (§2)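 NCI-H526 small cell lung carcinoma cells treated 48 h at 100 µM alongside an untreated control. Cells formaldehyde cross-linked, nuclei sonicated and chromatin enzymatically digested. IP with H3K4me2 antibody (normal rabbit IgG as negative control) on protein G magnetic beads. Purified DNA quantified by TaqMan qPCR at promoter regions; fold change by comparative CT (Livak). SD from three qPCR wells.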

Experiment [9] shares this target. Nature of the experiment: Inhibition of LSD1 in human NCI-H526 cells assessed as increase in H3K4me2 marks at promoter of IGFBP2 at 100 uM after 48 hrs by ChIP-qPCr method. It is filed as cell-based. In a few lines: as §2

Calls of active or inactive are those of the source. The calls are words filed in the database; no cut-off is given here. Positions of bridges follow the written chain, without caps; N, C: chain ends. Residues, ends and D or L forms follow the SMILES beside them.

LSD1/CoREST complex (Homo sapiens), sequence (Q9UKL0 whole entry, looked up, other chains not shown): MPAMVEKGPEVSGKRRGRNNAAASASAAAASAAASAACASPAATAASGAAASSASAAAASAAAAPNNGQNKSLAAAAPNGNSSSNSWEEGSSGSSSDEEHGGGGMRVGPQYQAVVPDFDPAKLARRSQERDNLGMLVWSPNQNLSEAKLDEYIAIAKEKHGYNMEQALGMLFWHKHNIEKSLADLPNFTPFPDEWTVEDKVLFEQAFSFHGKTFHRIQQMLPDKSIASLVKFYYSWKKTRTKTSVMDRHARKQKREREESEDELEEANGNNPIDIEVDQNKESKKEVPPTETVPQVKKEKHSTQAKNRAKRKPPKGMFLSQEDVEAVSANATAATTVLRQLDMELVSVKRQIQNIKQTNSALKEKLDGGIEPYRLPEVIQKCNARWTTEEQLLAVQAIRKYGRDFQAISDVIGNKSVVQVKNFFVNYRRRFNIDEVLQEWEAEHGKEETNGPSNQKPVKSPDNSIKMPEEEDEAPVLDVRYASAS

As for `CSCC[C@H](NC(=O)[C@H](C)NC(=O)[C@H](CCCNC(=N)N)NC(=O)[C@H](C)N)C(=O)N[C@H]1CCCCNC(=O)CC[C@@H](C(N)=O)NC(=O)[C@H](CCCCN)NC(=O)[C@H](CCCNC(=N)N)NC(=O)[C@H](C)NC(=O)[C@H]([C@@H](C)O)NC1=O` (H-ARAMKTARKE-NH2; lactam 5-10), the inhibition result with Calu-6 [1] and in the experiment with Calu-6 [2] was “inactive” throughout. Further, the inhibition in experiment [3] came out at 59.8%.
As for `CSCC[C@H](NC(=O)[C@H](C)NC(=O)[C@H](CCCNC(=N)N)NC(=O)[C@H](C)N)C(=O)N[C@H]1CCCCNC(=O)CC[C@@H](C(=O)N[C@H](C(=O)NCC(N)=O)[C@@H](C)O)NC(=O)[C@H](CCCCN)NC(=O)[C@H](CCCNC(=N)N)NC(=O)[C@H](C)NC(=O)[C@H]([C@@H](C)O)NC1=O` (H-ARAMKTARKETG-NH2; lactam 5-10), the inhibition result in the experiment on Calu-6 [1] and in the experiment with Calu-6 [2] was “inactive” in each case. Moreover, the values for the Activity in the experiment on K562 [4] and in the experiment on K562 [5] were 90% and 18%, respectively. For the same compound, the inhibition in experiment [3] stood at 67.3%.
`CSCC[C@H](NC(=O)[C@@H](NC(=O)[C@H](CCCNC(=N)N)NC(=O)[C@H](C)N)[C@@H](C)O)C(=O)N[C@H]1CCCCNC(=O)CC[C@@H](C(=O)N[C@H](C(=O)NCC(=O)NCC(=O)N[C@@H](C)C(=O)N[C@@H](C)C(=O)N2CCC[C@H]2C(=O)N[C@@H](CCCNC(=N)N)C(=O)N[C@@H](CCCCN)C(=O)N[C@@H](CCC(N)=O)C(=O)N[C@@H](CC(C)C)C(=O)N[C@@H](C)C(N)=O)[C@@H](C)O)NC(=O)[C@H](CCCCN)NC(=O)[C@H](CCCNC(=N)N)NC(=O)[C@H](C)NC(=O)[C@H]([C@@H](C)O)NC1=O` (H-ARTMKTARKETGGAAPRKQLA-NH2; lactam 5-10): the IC50 with K562 [6] amounted to 198 µM; in the experiment on Calu-6 [7] it was 159 µM; with MCF7 it was 156 µM.
As to `CSCC[C@H](NC(=O)[C@H](C)NC(=O)[C@H](CCCNC(=N)N)NC(=O)[C@H](C)N)C(=O)N[C@H]1CCCCNC(=O)CC[C@@H](C(=O)N[C@H](C(=O)NCC(=O)NCC(=O)N[C@@H](CCCCN)C(=O)N[C@@H](C)C(=O)N2CCC[C@H]2C(=O)N[C@@H](CCCNC(=N)N)C(=O)N[C@@H](CCCCN)C(N)=O)[C@@H](C)O)NC(=O)[C@H](CCCCN)NC(=O)[C@H](CCCNC(=N)N)NC(=O)[C@H](C)NC(=O)[C@H]([C@@H](C)O)NC1=O` (H-ARAMKTARKETGGKAPRK-NH2; lactam 5-10), the inhibition entry in the experiment on Calu-6 [1] and in the experiment on Calu-6 [2] was “inactive” throughout. In addition, the Activity is listed as 59% in the experiment on K562 [4] and 9.5% with K562 [5]. Further, the inhibition in [3] was found to be 98%.
With `CSCC[C@H](NC(=O)[C@@H](NC(=O)[C@H](CCCNC(=N)N)NC(=O)[C@H](C)N)[C@@H](C)O)C(=O)N[C@H]1CCCCNC(=O)CC[C@@H](C(=O)N[C@H](C(=O)NCC(=O)NCC(=O)N[C@@H](CCCCN)C(=O)N[C@@H](C)C(=O)N[C@@H](C)C(=O)N[C@@H](CCCNC(=N)N)C(=O)N[C@@H](CCCCN)C(=O)N[C@@H](CCC(N)=O)C(=O)N[C@@H](CC(C)C)C(=O)N[C@@H](C)C(N)=O)[C@@H](C)O)NC(=O)[C@H](CCCCN)NC(=O)[C@H](CCCNC(=N)N)NC(=O)[C@H](C)NC(=O)[C@H]([C@@H](C)O)NC1=O` (H-ARTMKTARKETGGKAARKQLA-NH2; lactam 5-10), the 50% inhibitory concentration (IC50) amounted to 35.6 µM in the experiment with K562 [6], 409 µM in the experiment with Calu-6 [7] and 385 µM in the experiment on MCF7.
Regarding `c1ccc([C@@H]2C[C@H]2NC2CCNCC2)cc1` (relative stereo), the inhibition entry in experiment [8] and in [9] was “Active” each time.
Turning to `CSCC[C@H](NC(=O)[C@H](C)NC(=O)[C@H](CCCNC(=N)N)NC(=O)[C@H](C)N)C(=O)N[C@H]1CCCCNC(=O)CC[C@@H](C(=O)N[C@H](C(=O)NCC(=O)NCC(=O)N[C@@H](CCCCN)C(=O)N[C@@H](C)C(N)=O)[C@@H](C)O)NC(=O)[C@H](CCCCN)NC(=O)[C@H](CCCNC(=N)N)NC(=O)[C@H](C)NC(=O)[C@H]([C@@H](C)O)NC1=O` (H-ARAMKTARKETGGKA-NH2; lactam 5-10), the inhibition result in the experiment on Calu-6 [1] and with Calu-6 [2] was “inactive” throughout. Besides, the Activity in the experiment on K562 [4] was 53%; with K562 [5], 11%. In addition, the inhibition in [3] is 73.4%.

In general, inhibition refers to the drop in the measured response relative to a control, in per cent. Broadly, the IC50 is the concentration that inhibits the measured activity by half. A high value points to a need for much substance.
